In ChEMBL document CHEMBL4706565, “Anti-glioma effects of 2-aminothiophene-3-carboxamide derivatives, ANO1 channel blockers” (Eur J Med Chem, 2020):
Activity calls are given as the source filed them. The calls are words filed in the database; no cut-off is given here.

What was measured:
[1] = target: T1, Anoctamin-1 (Homo sapiens) (UniProt Q5XXA6); test: Inhibition of human ANO1 channel expressed in HEK293 cells at 10 uM incubated for 10 mins by FLIPR assay relative to control; assay type: cell-based
T1 sequence (whole entry): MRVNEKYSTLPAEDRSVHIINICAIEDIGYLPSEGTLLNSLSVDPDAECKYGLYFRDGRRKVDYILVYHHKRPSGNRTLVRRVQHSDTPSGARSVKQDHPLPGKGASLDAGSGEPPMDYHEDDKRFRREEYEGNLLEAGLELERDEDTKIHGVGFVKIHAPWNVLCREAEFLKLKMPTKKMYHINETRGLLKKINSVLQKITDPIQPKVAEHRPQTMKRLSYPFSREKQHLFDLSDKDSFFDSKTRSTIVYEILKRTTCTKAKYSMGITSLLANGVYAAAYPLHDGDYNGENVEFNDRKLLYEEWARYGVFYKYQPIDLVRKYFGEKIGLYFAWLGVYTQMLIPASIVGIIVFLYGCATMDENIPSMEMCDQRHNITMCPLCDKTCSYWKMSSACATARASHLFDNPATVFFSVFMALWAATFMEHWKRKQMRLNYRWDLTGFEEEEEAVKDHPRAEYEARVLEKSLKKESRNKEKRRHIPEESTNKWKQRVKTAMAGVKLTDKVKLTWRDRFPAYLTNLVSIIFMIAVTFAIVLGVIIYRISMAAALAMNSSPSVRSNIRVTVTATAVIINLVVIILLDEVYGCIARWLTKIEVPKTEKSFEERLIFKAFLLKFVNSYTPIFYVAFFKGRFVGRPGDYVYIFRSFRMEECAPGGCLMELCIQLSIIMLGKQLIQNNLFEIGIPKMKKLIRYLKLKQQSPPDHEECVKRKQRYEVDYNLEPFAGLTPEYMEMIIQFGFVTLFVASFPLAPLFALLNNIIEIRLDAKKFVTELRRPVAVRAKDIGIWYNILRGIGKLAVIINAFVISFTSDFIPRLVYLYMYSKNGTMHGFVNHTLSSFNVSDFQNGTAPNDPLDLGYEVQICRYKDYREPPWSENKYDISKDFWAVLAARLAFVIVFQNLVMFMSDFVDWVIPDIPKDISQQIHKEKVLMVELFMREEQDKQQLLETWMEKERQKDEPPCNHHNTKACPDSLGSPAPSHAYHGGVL
How it was run: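 HEK293 cells expressing human ANO1, 50,000 cells/well, plated overnight. Loaded with FLIPR Red membrane-potential dye in HEPES-buffered saline (pH 7.4) for 40-60 min at room temperature. Compound added for 10 min at room temperature, final DMSO 0.5%.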

[2] = system: U-251; test: Inhibition of cell migration in human U251 cells at 10 uM incubated for 18 hrs by wound healing assay; assay type: functional
How it was run: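 U251 monolayer, 2.0×10^5 cells/well, plated overnight, then scratched and washed with PBS. Wound area imaged before and after incubation; migration ratio taken from migrated area. One-way ANOVA.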

[3] = system: U-87 MG; test: Antiproliferative activity against human U87MG cells overexpressing ANO1 assessed as reduction in cell viability at 100 uM measured after 72 hrs by Celltiter-glo assay; assay type: functional, U-87MG ATCC
How it was run: (§1)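 5.0×10^3 cells/well seeded, overnight, then compounds added as 1:4 serial dilutions in DMSO; viability read after 72 h with CellTiter-Glo luminescence. GI50 from fitted dose-response curves; triplicate wells, SD from three independent experiments. DMEM for U251 and U138, MEM for U87MG, both with 10% FBS and pen/strep, 37 °C, 5% CO2.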

[4] = system: U-251; test: Inhibition of anchorage-independent colony formation in human U251 cells at 100 uM incubated for 14 days by crystal violet staining based soft agar colony formation assay; assay type: functional
How it was run: (§2)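 Soft agar assay: 2.0×10^3 U251 cells in complete medium with 0.3% agar over a 0.6% bottom agar layer. Treated with compounds at 1-100 μM for 14 days, 37 °C, 5% CO2. Colonies stained with crystal violet for 24 h, whole wells photographed and colonies counted against DMSO control; n = 3.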

[5] = system: U-251; test: Inhibition of cell invasion in human U251 cells at 10 uM incubated for 48 hrs by Boyden chamber method; assay type: functional
How it was run: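 Boyden chamber invasion: U251 cells serum-starved 24 h, then 2.5×10^5 cells seeded in 8-μm ECMatrix-coated transwells. Treated with compound at 1 or 10 μM for 48 h at 37 °C. Invasion ratio from relative fluorescence.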

[6] = Antiproliferative activity against mouse primary astrocytes assessed as reduction in cell viability at 100 uM measured after 72 hrs by Celltiter-Glo luminescent assay; assay type: cell-based, Astrocyte
How it was run: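 Primary astrocytes isolated from adult mouse brain by a previously reported method. 5.0×10^3 cells/well, compound as 1:4 serial DMSO dilutions, CellTiter-Glo viability at 72 h.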

[7] = system: U-251; test: Antiproliferative activity against human U251 cells overexpressing ANO1 assessed as reduction in cell viability measured after 72 hrs by Celltiter-glo assay; assay type: functional; how it was run: as §1
[8] = system: U-251; test: Inhibition of anchorage-independent colony formation in human U251 cells at 30 uM incubated for 14 days by crystal violet staining based soft agar colony formation assay; assay type: functional, cell-based; settings: time 14.0 day; how it was run: as §2
[9] = system: U-251; test: Inhibition of anchorage-independent colony formation in human U251 cells at 10 uM incubated for 14 days by crystal violet staining based soft agar colony formation assay; assay type: functional, cell-based; settings: time 14.0 day; how it was run: as §2
[10] = system: U138-MG; test: Antiproliferative activity against human U138 cells overexpressing ANO1 assessed as reduction in cell viability measured after 72 hrs by Celltiter-glo assay; assay type: functional; how it was run: as §1
[11] = target: T2, Anoctamin-1 (Mus musculus, UniProt Q8BHY3); test: Inhibition of GFP-fused mouse ANO1 channel expressed in HEK293A cells assessed as inhibition of ATP-induced channel current amplitude at membrane potential of +80 mV by patch clamp electrophysiology assay; assay type: cell-based, HEK293-A
T2 sequence (Q8BHY3 whole entry): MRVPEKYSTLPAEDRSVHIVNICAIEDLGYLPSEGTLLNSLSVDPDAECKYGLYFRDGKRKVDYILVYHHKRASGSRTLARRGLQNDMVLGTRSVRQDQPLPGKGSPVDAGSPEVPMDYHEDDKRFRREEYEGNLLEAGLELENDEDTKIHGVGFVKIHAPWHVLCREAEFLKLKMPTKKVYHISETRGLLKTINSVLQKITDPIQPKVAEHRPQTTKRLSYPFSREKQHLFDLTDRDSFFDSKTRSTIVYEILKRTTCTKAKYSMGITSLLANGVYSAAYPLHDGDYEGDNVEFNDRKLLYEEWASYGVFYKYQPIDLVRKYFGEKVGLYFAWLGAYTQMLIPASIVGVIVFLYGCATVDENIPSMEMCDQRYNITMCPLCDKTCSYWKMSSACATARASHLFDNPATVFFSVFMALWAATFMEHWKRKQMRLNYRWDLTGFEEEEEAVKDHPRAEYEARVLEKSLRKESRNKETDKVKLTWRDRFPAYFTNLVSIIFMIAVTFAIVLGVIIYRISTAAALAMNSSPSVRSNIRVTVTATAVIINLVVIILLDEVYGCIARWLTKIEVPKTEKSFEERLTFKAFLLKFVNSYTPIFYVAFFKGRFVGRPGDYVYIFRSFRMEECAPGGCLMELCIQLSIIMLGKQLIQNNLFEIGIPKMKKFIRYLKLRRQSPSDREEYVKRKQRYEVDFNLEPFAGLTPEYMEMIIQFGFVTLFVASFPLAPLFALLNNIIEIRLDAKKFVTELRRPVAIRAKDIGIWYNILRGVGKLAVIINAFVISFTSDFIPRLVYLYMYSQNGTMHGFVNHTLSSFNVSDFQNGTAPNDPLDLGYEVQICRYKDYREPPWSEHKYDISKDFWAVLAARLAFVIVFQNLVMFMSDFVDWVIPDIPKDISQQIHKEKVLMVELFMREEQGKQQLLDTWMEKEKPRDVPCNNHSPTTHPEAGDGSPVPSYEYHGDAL
How it was run: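 Whole-cell recording at room temperature in HEK293A cells transfected with GFP-mANO1, GFP-mANO2 or GFP-mTTYH1. 1 s ramps from +80 to -80 mV, holding potential -10 mV. For ANO1/ANO2: pipette CsCl 146 mM with Ca-EGTA-NMDG, pH 7.3; bath NaCl-based, pH 7.3. For TTYH1: Tris-aspartate pipette (pH 7.2) and Tris-HCl bath (pH 7.4), with […] and BaCl2 added to block K+ channels, and hypotonic (220 mOsm/kg) bath. Washout recordings assessed reversibility.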

[12] = system: U-251; test: Inhibition of colony formation in human U251 cells at 10 uM incubated for 14 days by crystal violet dye based assay; assay type: functional
How it was run: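 Colonies stained 24 h with crystal violet in methanol/formaldehyde/PBS, washed, extracted with 10% acetic acid and read at A570 nm. Compared against DMSO control.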

[13] = system: U-87 MG; test: Antiproliferative activity against human U87MG cells overexpressing ANO1 assessed as reduction in cell viability measured after 72 hrs by Celltiter-glo assay; assay type: functional, U-87MG ATCC; how it was run: as §1

**Q.** With NC(=O)c1ccsc1N as the compound, how does the inhibition [1] read?
**A.** < 10%

**Q.** Which inhibition [1] does the source give for Cc1ncsc1C(=O)NC(=S)Nc1sc2c(c1C(N)=O)CCC2 here?
**A.** < 10%

**Q.** Which inhibition [1] does the source give for NC(=O)c1c(NC(=O)c2ccccc2)sc2c1CCCCC2 here?
**A.** 12.1%

**Q.** Which inhibition at 10 µM [2] does the source give for CC(C)(C)C1CCc2c(sc(NC(=O)c3ccco3)c2C(=O)O)C1 (stereo unspecified) here?
**A.** 34.8%

**Q.** What about the inhibition at 100 µM [3] of the same compound?
**A.** < 50%

**Q.** And the inhibition at 100 µM ([4]; U-251, 336 h, time 14 day)?
**A.** 72.7%

**Q.** And the inhibition at 10 µM [5]?
**A.** 28.3%

**Q.** And the inhibition at 72 h, 100 µM [6]?
**A.** < 50%

**Q.** And the GI50 [7]?
**A.** 41.9 µM

**Q.** And the inhibition [8]?
**A.** inactive

**Q.** What about the inhibition [9] of the same compound?
**A.** inactive

**Q.** What about the GI50 [10] of the same compound?
**A.** 89.4 µM

**Q.** What about the IC50 [11] of the same compound?
**A.** 1.53 µM

**Q.** And the inhibition at 10 µM ([12]; U-251, 336 h, time 14 day)?
**A.** 72.7%

**Q.** Which inhibition [1] does the source give for NC(=O)c1c(NC(=S)NC(=O)c2ccc(C(F)(F)F)cc2)sc2c1CCC2 here?
**A.** < 10%

**Q.** With NC(=O)c1c(NC(=O)c2ccccc2)sc2c1CCC2 as the compound, how does the inhibition [1] read?
**A.** < 10%

**Q.** For CC(C)(C)C(=O)Nc1sc2c(c1C(N)=O)CCC2, which inhibition [1] is on record?
**A.** 12.5%

**Q.** With CC(C)(C)C1CCc2c(sc(NC(=O)c3ccco3)c2C(N)=O)C1 (stereo unspecified) as the compound, how does the inhibition [1] read?
**A.** < 10%

**Q.** For NC(=O)c1c(NC(=S)NC(=O)c2ccccc2)sc2c1CCCCC2, which inhibition [1] is on record?
**A.** 21.1%

**Q.** With NC(=O)c1ccsc1NC(=O)c1ccco1 as the compound, how does the inhibition [1] read?
**A.** 39.5%

**Q.** Which inhibition [1] does the source give for COc1cc(OC)cc(C(=O)NC(=S)Nc2sc3c(c2C(N)=O)CCC3)c1 here?
**A.** 46.1%

**Q.** Which inhibition [1] does the source give for COc1ccc(C(=O)NC(=S)Nc2sc3c(c2C(N)=O)CCC3)cc1OC here?
**A.** < 10%

**Q.** For NC(=O)c1c(NC(=S)NC(=O)c2ccco2)sc2c1CCC2, which inhibition [1] is on record?
**A.** < 10%

**Q.** With Cc1ccccc1NC(=O)c1c(NC(=O)C(F)(F)Br)sc2c1CCCCC2 as the compound, how does the inhibition at 10 µM [2] read?
**A.** 16.7%

**Q.** What about the GI50 [13] of the same compound?
**A.** 48 µM

**Q.** What about the inhibition ([4]; time 14.0 day) of the same compound?
**A.** inactive

**Q.** What about the inhibition at 10 µM [5] of the same compound?
**A.** 11.7%

**Q.** What about the inhibition at 72 h, 100 µM [6] of the same compound?
**A.** < 50%

**Q.** What about the GI50 [7] of the same compound?
**A.** 45.3 µM

**Q.** What about the inhibition [9] of the same compound?
**A.** inactive

**Q.** What about the GI50 [10] of the same compound?
**A.** 29.4 µM

**Q.** And the IC50 [11]?
**A.** 0.05 µM

**Q.** What about the inhibition ([12]; time 14.0 day) of the same compound?
**A.** inactive

**Q.** Which inhibition [1] does the source give for CC(C)(C)C(=O)Nc1sccc1C(N)=O here?
**A.** < 10%

**Q.** With COc1ccccc1/C=N/NC(=O)COc1ccc(Cl)cc1C as the compound, how does the IC50 [11] read?
**A.** 0.03 µM

**Q.** With NC(=O)c1c(NC(=S)NC(=O)c2ccc3c(c2)OCCO3)sc2c1CCC2 as the compound, how does the inhibition [1] read?
**A.** 12.3%
